Drawing on ChEMBL document CHEMBL1134642, “Dicationic bis(9-methylphenazine-1-carboxamides): relationships between biological activity and linker chain structure for a series of potent topoisomerase targeted anticancer drugs” (J Med Chem, 2001), this text covers IC50, GI50 and Ratio for one compound.

pIC50: −log10 of the molar value.

Assay [1] in a line: Concentration of the drug to reduce cell number to 50% of controls in AuxB1 cell line. The class given is functional, cell-based.
A further assay relates to D3F. Put plainly: Concentration of the drug to reduce cell number to 50% of controls in D3F cell line. The class given is functional, cell-based.
In assay [2] the test system is HT-29. As to the kind of experiment: Inhibitory concentration required to reduce cell growth to 50% of control cultures in the HT-29 human cell line. It is filed as functional.
For assay [3], the system named is HT-29. As to the kind of experiment: Inhibitory concentration of the drug resulting in inhibition of cell growth to 50% of controls in HT-29 (human colon). The class given is functional, cell-based.
Assay [4] can be described thus: Inhibitory concentration required to reduce cell number to 50% of control cultures in JLc(Jurkat human leukemia). The class given is functional. The method in brief:
(§1)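 Murine P388 leukemia, Lewis lung carcinoma (LL), and human Jurkat leukemia (JLC) cells, plus amsacrine- and doxorubicin-resistant Jurkat derivatives (JLA, JLD), were grown with drug. Seeding per well was 4.5×10^3 (P388), 10^3 (LL) and 3.75×10^3 (Jurkat). Exposure was 3 days (P388) or 4 days (others). Growth was read by [3H]TdR uptake (P388) or sulforhodamine assay. IC50 is the drug concentration (nM) halving cell number versus controls. Ratios are JLA/JLC and JLD/JLC IC50. Independent assays were run in duplicate.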

The test system of assay [5] is Lewis lung carcinoma cell line. Put plainly: Inhibitory concentration required to reduce cell number to 50% of control cultures in LL (Lewis lung carcinoma cell line). It is filed as functional, cell-based. The note with it: Mus musculus. The method in brief: as §1
Another assay concerns MOLT-4. As to the kind of experiment: Inhibitory concentration of the drug resulting in inhibition of cell growth to 50% of controls in MOLT-4 (human leukemia). It is filed as functional, cell-based.
Another assay concerns MCF7. As to the kind of experiment: Inhibitory concentration required to reduce cell growth to 50% of control cultures in the MCF-7 human cell line. It is filed as functional.
Assay [6] is described as follows: Inhibitory concentration required to reduce cell growth to 50% of control cultures in the NCI-ADR human cell line. The class given is functional. The note with it: NCI/ADR-RES.
For another assay, the system named is SK-OV-3. Put plainly: Inhibitory concentration required to reduce cell growth to 50% of control cultures in the SKOV3 human cell line. It is filed as functional.
The next assay concerns U-937. As to the kind of experiment: Inhibitory concentration of the drug resulting in inhibition of cell growth to 50% of controls in U937 (human leukemia). It is filed as functional, cell-based.
Another assay concerns Whole cell line panel. Put plainly: Average GI50 value for the drug over the whole cell line panel. It is filed as functional.
A short description of assay [7]: Ratio of IC50 values obtained from D3F-C10 and D3F cell lines. It is filed as functional.
Assay [8] can be described thus: Ratio of IC50 values obtained from Jurkat lines, (JLa /JLc). It is filed as functional, Homo sapiens. The method in brief: as §1
Assay [9] in a line: Ratio of IC50 values obtained from Jurkat lines, (JLd /JLc). The class given is functional, Homo sapiens. Summed up:
as §1

The subject of another assay is CAKI-1. As to the kind of experiment: Inhibitory concentration required to reduce cell growth to 50% of control cultures in the CAK1 human cell line. The class given is functional.
A further assay concerns HCT-116. As to the kind of experiment: Inhibitory concentration required to reduce cell growth to 50% of control cultures in the HTC116 human cell line. The class given is functional.
Assay [10] is described as follows: Ratio of IC50 values obtained from CHrC5 and AuxB1 cell lines. It is filed as functional.

Consider `Cc1cccc2nc3cccc(C(=O)NCCCN(C)CCCNC(=O)c4cccc5nc6cccc(C)c6nc45)c3nc12`, for which the pIC50 was 9.24 in assay [1]; 8.54 with D3F; 8.82 in the assay with HT-29 [3]; 8.25 in assay [4]; 8.48 in assay [5]; 9.46 in the assay on MOLT-4. In addition, in the assay on U-937, the pIC50 is 8.16. For the same compound, the GI50 in the assay on HT-29 [2] was less than 10 nM; in the assay on MCF7 it was less than 10 nM; in assay [6] it was 19 nM; with SK-OV-3, 220 nM; in the assay with Whole cell line panel, 20 nM; with CAKI-1 it was less than 10 nM. The compound further came in with a concentration for 50% growth inhibition (GI50) in the assay on HCT-116 of less than 10 nM. For the same compound, the Ratio in [7] is recorded as 0.57; in assay [8], 0.6; in assay [9], 0.6; in assay [10], 31.3.

What is called pIC50 is −log10 of the IC50, conventionally taken in molar units. The low end stands for a large IC50, the high end for a small IC50. The GI50 is the concentration giving 50% growth inhibition. A high value points to lower sensitivity of the cells.
